# Laboratory results taken from ChEMBL document CHEMBL5154669, “G-Quadruplex DNA as a Target in Pathogenic Bacteria: Efficacy of an Extended Naphthalene Diimide Ligand and Its Mode of Action” (J Med Chem, 2022).
# How the values were obtained:
# Enterobacter cloacae = experiment: Antibacterial activity against Enterobacter cloacae LMG 02783 assessed as inhibition of bacterial growth incubated for 20 hrs by CLSI based broth microdilution method; format: functional
# Method in brief: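 Broth microdilution in cation-adjusted Mueller-Hinton broth following CLSI guidelines. DMSO stocks were at 10 mM; compounds were twofold serially diluted over 128 to 2 μM. The inoculum was at 5 × 10⁵, prepared from colonies grown 20 h at 37 °C and adjusted to 0.5 McFarland. Plates ran 20 h at 37 °C with OD600 read-out. MIC was the lowest concentration inhibiting visible growth, in triplicate.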
# DNA = experiment: Stabilization of Staphylococcus aureus in G Quadruplex DNA GGGGCTAATTGGGGCTGGTGG assessed as melting at 10 uM incubated for 16 hrs temperature by […]; format: nucleic-acid assay
# Method in brief: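 Readout was CD melting, not FRET: 2.5 μM oligonucleotide in 10 mM lithium cacodylate pH 7.4 with KCl set per sequence (initial Tm 60-70 °C). Annealed 95 °C 5 min, cooled to room temperature over 4 h, then ligand 10 μM (4 equiv) equilibrated 16 h at 20 °C. Ellipticity at 260 nm tracked every 0.1 °C, 20-95 °C at 5 °C/min; Tm by van't Hoff two-state fit.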
# [1] = Toxicity against Galleria mellonella assessed as survival at 5 to 128 mg/kg measured after 5 days; format: organism-based; settings: in vivo, dose 5-128 mg/kg, time 5 day, read-out: Activity
# Method in brief: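 For uninfected larvae, 20 per treatment, 10 µL was injected into the hemocoel through the last left proleg to give 8, 16, 32, 64 or 128 mg/kg. NaCl 0.9% served as the negative control. Larvae were held at 37 °C for 5 d, with mortality recorded daily.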
structure (smiles),measurement,setting,value
CN(C)CCCn1c(=O)c2ccc3c(=O)n(CCCN(C)C)c(=O)c4c5[nH]c6ccccc6[nH]c5c(c1=O)c2c34.O=C(O)C(F)(F)F.O=C(O)C(F)(F)F,MIC,Enterobacter cloacae,8 µM
same,Tm,DNA,88.3 °C
same,survival at 120 h,[1],65%
